Only some compounds are listed: those with a hit (about 2.3% of all), similar ones and a draw of the others.
OXTR agonist = human OXTR agonists, primary screen, fluorescence, CHO-OTR cells, Fluo-8 calcium; Fluo-8 calcium fluorescence; normalized: DMSO 0%, oxytocin 100%; Oxytocin receptor (Homo sapiens), P30559; AID 2435, 2010; 0.32% of 320,000 active; activation, % at 3 µM;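 active means activation above the mean of all tested compounds plus 3 SD, cutoff set per screening run, cut at about 20% in these data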;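 further: peak over basal fluorescence ratio from a 100 s FLIPR kinetic read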
Target sequence (P30559 whole entry, looked up): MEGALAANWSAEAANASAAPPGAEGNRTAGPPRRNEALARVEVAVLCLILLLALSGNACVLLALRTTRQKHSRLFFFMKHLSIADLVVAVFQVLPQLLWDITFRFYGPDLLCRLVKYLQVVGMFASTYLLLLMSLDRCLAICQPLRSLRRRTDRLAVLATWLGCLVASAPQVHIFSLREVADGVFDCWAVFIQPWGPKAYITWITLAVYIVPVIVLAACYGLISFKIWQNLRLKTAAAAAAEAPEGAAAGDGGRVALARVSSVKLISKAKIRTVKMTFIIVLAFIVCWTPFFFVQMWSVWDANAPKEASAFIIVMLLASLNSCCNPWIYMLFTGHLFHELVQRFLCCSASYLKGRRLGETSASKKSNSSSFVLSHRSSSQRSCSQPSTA
OXTR potentiate = human OXTR potentiators, primary screen, fluorescence, CHO-OTR cells, Fluo-8 calcium; AID 2445, 2010; activation, % at 3 µM; Fluo-8 calcium fluorescence, potentiator mode; 0% = oxytocin EC15, 100% = EC100; 0.061% of 320,000 active;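 active means activation above that plate's cutoff, the mean activation of tested compounds plus 3 SD, cut at about 6.6% in these data, passing the limit was not always enough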;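 further: 100% uses oxytocin at 75 nM as the full agonist control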
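Material: human OTR in CHO cells. Compound: 3.0 µM, one dose. Timing: compound 6 min at room temperature before oxytocin, 100 s read. Evaluation: % activation of max/min ratio relative to oxytocin controls. Replication: single well per compound, singlicate. Signal: Fluo-8 calcium dye fluorescence.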
TAAR1 agonist = human TAAR1 agonists, primary screen, Fluo-8 calcium fluorescence, CHO RD-HGA16 cells; vehicle wells 0%, saturating PEA agonist 100%; activation, % at 3 µM; 0.99% of 360,000 active; AID 624467, 2012;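 active means activation above the mean activation of all test compounds in the run plus 3 SD, cut at about 38% in these data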
Target sequence (Q96RJ0 whole entry, looked up): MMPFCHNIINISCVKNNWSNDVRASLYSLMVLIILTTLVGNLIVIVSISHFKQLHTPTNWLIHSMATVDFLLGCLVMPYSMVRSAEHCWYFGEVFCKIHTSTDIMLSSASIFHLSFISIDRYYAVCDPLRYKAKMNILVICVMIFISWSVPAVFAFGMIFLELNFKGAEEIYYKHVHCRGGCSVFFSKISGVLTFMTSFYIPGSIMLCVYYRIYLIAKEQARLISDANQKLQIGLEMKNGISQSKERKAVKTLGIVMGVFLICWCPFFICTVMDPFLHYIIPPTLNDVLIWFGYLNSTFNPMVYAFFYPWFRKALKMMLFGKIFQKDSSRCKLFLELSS
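Test system: RD-HGA16 (CHO) cells co-expressing Gα16 and hTAAR1 | Doses: Single dose, 3 µM | Schedule: 17-24 h seeding, 75 min 37 °C dye, 30 min RT | Evaluation: % activation from peak over basal fluorescence ratio, DMSO-to-PEA scaled | Technique: Kinetic Fluo-8 calcium fluorescence | Benchmarks: Low control DMSO, high control PEA (EC100)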
TAAR1 antagonist = human TAAR1 antagonists, primary screen, Fluo-8 calcium fluorescence, CHO RD-HGA16 cells | Trace amine-associated receptor 1 (Homo sapiens), Q96RJ0 | antagonist | inhibition, % at 3 µM | 1.5% of 360,000 active | AID 624466, 2012;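 active means inhibition above a per-plate cutoff, the mean inhibition of test compounds on that plate plus 3 SD, cut at about 49% in these data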;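 further: 0% = DMSO plus EC80 beta-PEA response and 100% = DMSO alone without agonist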
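Test system: CHO RD-HGA16 cells bearing hTAAR1 | Reagent: β-PEA, EC80 | Compound dosing: 3 µM, single point | Schedule: Dye loading 75 min at 37 °C, then 30 min room temperature | Signal: Calcium fluorescence with Fluo-8 | Evaluation: Percent inhibition of PEA-evoked calcium signal, max/basal emission ratio | Control set: DMSO-only wells and EC80 β-PEA-stimulated wells | Repeats: Singlicate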
V1aR counter = agonists of human V1a receptor, primary screen, counter-screen for OXTR agonist project, fluorescence, CHO-V1R cells. Vasopressin V1a receptor (Homo sapiens), P37288. activation, % at 3 µM. AID 2797, 2010. 0.25% of 320,000 active. Fluo-8 calcium fluorescence, agonist mode; 0% DMSO, 100% 3 nM vasopressin;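 active means activation above the mean activation of all tested compounds plus 3 SD, per screening run, cut at about 20% in these data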;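 further: signal is peak over basal fluorescence ratio across a 100 second FLIPR read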
TAAR1 ag conf = human TAAR1 agonists, retest of hits, confirmation, Fluo-8 calcium fluorescence, CHO RD-HGA16 cells; shares compounds with TAAR1 agonist; scaled: DMSO 0%, maximal phenethylamine 100%; activation, % at 3 µM; 82% of 2,400 active;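 active means activation above a cutoff set at the run's mean compound activation plus 3 SD, cut at about 39% in these data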
Ga16 ag counter = nonselective calcium mobilization agonists, CHO-Ga16 cells, counter-screen for hTAAR1 agonist project, cell-based, fluorescence, CHO-Ga16 parental line | shares compounds with TAAR1 agonist | Fluo-8 calcium fluorescence; normalized to maximal ATP response, DMSO zero | activation, % at 3 µM | 50% of 2,400 active | AID 651787, 2012;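 active means activation above the run cutoff, the mean activation over all tested wells plus 3 SD, cut at about 12% in these data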;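 further: 0% = DMSO wells and 100% = maximal ATP response on the peak over basal ratio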
TAAR1 desensitize = TAAR1 desensitization by agonist hits, confirmation, counter-screen for TAAR1 agonist project, cell-based, fluorescence, tachyphylaxis; inhibition, % at 3 µM; 46% of 2,400 active; shares compounds with TAAR1 agonist; CHO RD-HGA16 hTAAR1, Fluo-8 calcium, beta-PEA response inhibition; AID 651951, 2012;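 active means inhibition above the run cutoff, the mean inhibition of all test compounds plus 3 SD, cut at about 49% in these data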;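 further: beta-PEA stimulus applied at its EC80; loss of beta-PEA calcium signal after compound pretreatment read as receptor desensitization; 0% = DMSO with beta-PEA at EC80 and 100% = DMSO alone without agonist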
Ga16 nonsel ant = inhibition of ATP-evoked calcium response in CHO-Ga16 cells, counter-screen for TAAR1 agonist project, cell-based, fluorescence | shares compounds with TAAR1 agonist | inhibition, % at 3 µM | 39% of 2,400 active | CHO-Ga16 ATP-induced calcium, Fluo-8 fluorescence;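 active means inhibition above the plate's mean compound inhibition plus 3 SD, computed per plate, cut at about 22% in these data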;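 further: 0% = EC80 ATP with DMSO and 100% = DMSO wells without ATP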
* marks the source's active call; other numbers are inactive results; · = no result shown; ! = not confirmed by another sample.

SMILES	OXTR agonist	OXTR potentiate	TAAR1 agonist	TAAR1 antagonist	V1aR counter	TAAR1 ag conf	Ga16 ag counter	TAAR1 desensitize	Ga16 nonsel ant
CCCCCCCSc1cc(OC)c(CCNC)cc1OC	6.4	-12.4	66.8*	35.3	5.0	51.7*	21.0*	44.3	24.1*
CC1CN2c3ccc([N+](=O)[O-])cc3CC3(C(=O)N(C)C(=O)N(C)C3=O)C2C(C)O1 (stereo unspecified)	-1.4	2.8	0.5	-13.7	-0.5	·	·	·	·
Cc1cccc(C)c1N1CCN(c2c(C)cccc2C)CC1	·	·	4.2	-0.5	·	·	·	·	·
O=C1NC(=O)N(c2ccccc2)C(=O)/C1=C/c1ccc(Sc2ccccc2)o1	2.2	-8.5	·	·	1.4	·	·	·	·
Cc1ccc(N2C(=O)/C(=C/N3CCN(C(=O)c4ccco4)CC3)C(=O)NC2=S)cc1C	1.1	-0.9	56.1*	-7.2	0.8	73.4*	0.6	5.9	1.9
O=c1c2ccccc2nc(-c2cccs2)n1-c1ccccc1	-2.1	-1.7	7.5	-18.1	-1.1	·	·	·	·
CCOC(=O)c1cc2c(cn1)[C@@H](CCO)NC2	·	·	1.4	3.7	·	·	·	·	·
CC(N)Cc1ccc(O)cc1 (stereo unspecified)	·	·	96.0*	54.1*!	·	94.1*	2.5	83.9*	4.6
CNCC(C)c1ccccc1 (stereo unspecified)	0.8	-6.9	83.6*	59.4*	0.6	94.3*	0.9	83.0*	1.9
CCCCn1c(O)c(C(C)=NCCc2ccccc2)c(=O)[nH]c1=O	-1.1	-2.2	73.1*	33.7	-0.1	44.5*	3.9	10.7	10.9
COc1cc(O)cc2c1C(=O)OC(C)CCCC(=O)CCC/C=C\2 (stereo unspecified)	0.8	-8.3	55.2*	10.4	0.9	30.0	26.3*	34.8	22.8*
CC(=O)OC1C(O)C(C)OC(OC2C(OC(=O)C3CCC4C(C3)OC3(CC(OC(=O)/C=C/c5ccccc5)C(C)CO3)C43CO3)OC(C)C(O)C2OC(C)=O)C1O (stereo unspecified)	·	·	1.4	7.7	·	·	·	·	·
CN1CC(C(=O)c2ccc(Cl)cc2)C(c2ccccc2)C1 (stereo unspecified)	1.1	-12.3	45.3*	1.8	1.3	75.4*	12.7*	35.7	11.0
Cc1cccc(N2C(=O)/C(=C/N3CCN(C(=O)c4ccco4)CC3)C(=O)NC2=S)c1	0.5	-8.1	49.1*	-13.7	1.0	60.7*	0.4	3.8	4.5
O=C1NC(=O)N(c2cccc(Cl)c2)C(=O)/C1=C\c1ccc(Sc2nc3ccccc3[nH]2)o1	59.1*	-21.2	117.6*	75.0*	57.3*	25.7	32.3*	29.2	38.5*
CN1C(=O)/C(=C/c2cccn2-c2ccc3ccccc3c2)C(=O)NC1=S	-1.3	-9.3	5.1	31.9	-0.2	·	·	·	·
Cc1cc(C)cc(N2C(=O)NC(=O)/C(=C\c3cccn3-c3ccc(Cl)cc3)C2=O)c1	-0.2	-9.0	50.5*	32.4	-0.1	37.3	12.5*	36.0	20.2
O=C1NC(=S)N(c2ccccc2)C(=O)/C1=C/c1ccco1	2.7	-22.1	1.8	8.2	4.6	·	·	·	·
O=C(CCc1ccccc1)N1Cc2cc(-c3cccc(F)c3)ccc2-n2nncc2C1	·	·	-1.8	15.9	·	·	·	·	·
N/C(=N\[N+](=O)[O-])N/N=C/c1ccc(O)cc1	0.7	3.6	17.5	-16.9	0.5	·	·	·	·
CC1CN(CC(=O)c2ccccc2Cl)CC(C)O1 (stereo unspecified)	-0.7	-8.3	84.8*	54.2*	1.5	105.8*	2.8	43.5	-10.3
O=C1NC(=S)N(c2ccc(Br)cc2)C(=O)/C1=C/N1CCN(C(=O)c2ccco2)CC1	2.3	-19.1	32.2	10.8	2.4	·	·	·	·
S=C(NCCc1ccccc1)N1Cc2ccc(Br)cc2-n2nncc2C1	·	·	60.5*	34.4	·	38.2*	2.8	21.7	19.0
O=C(O)c1ccc(NC(=O)N2C[C@H]3C[C@@H](C2)c2cccc(=O)n2C3)cc1	1.2	-0.2	0.4	-0.3	0.6	·	·	·	·
CN(CCc1ccccc1)Cc1c[nH]c2ccccc12	0.9	-4.6	92.7*	83.6*	1.7	95.7*	2.1	76.6*	2.5
SMILES	OXTR agonist	OXTR potentiate	TAAR1 agonist	TAAR1 antagonist	V1aR counter	TAAR1 ag conf	Ga16 ag counter	TAAR1 desensitize	Ga16 nonsel ant
O=C1c2ccccc2-n2nnc(-c3ccccc3)c2C2c3ccccc3CCN12 (stereo unspecified)	·	·	7.2	18.6	·	·	·	·	·
O=C(Nc1ccc(Cl)cc1)Nc1nccs1	8.9	-24.7	50.0*	32.7	7.2	56.2*	7.8	34.3	22.0*
NCCc1c[nH]c2ccc(OCc3ccccc3)cc12	-0.5	-8.5	1.3	-13.8	-0.5	·	·	·	·
NCC(CC(=O)O)C1CCCCC1 (stereo unspecified)	0.4	-5.2	·	·	-0.6	·	·	·	·
CCCCCSc1cc(OC)c(CCNC)cc1OC	13.0	-15.9	37.2	-9.8	7.2	·	·	·	·
CCN(CC)Cc1c[nH]c2ccccc12	0.9	-4.7	9.1	10.2	1.5	·	·	·	·
C[C@H]1CCCC(=O)CCC/C=C/c2cc(O)cc(O)c2C(=O)O1	-0.5	-1.7	11.9	-21.8	0.4	·	·	·	·
CN1CC(C(=O)c2cccs2)C(c2ccc(Cl)cc2)C1 (stereo unspecified)	2.3	-0.5	0.9	-23.0	1.3	·	·	·	·
NC(=O)c1ccc(OCCC(O)N2CC=C(c3ccc(F)cc3)CC2)cc1 (stereo unspecified)	1.9	-5.9	2.2	-2.0	2.4	·	·	·	·
NC(N)=N/N=C/c1cn(-c2ccccc2)nc1-c1cccs1	-0.2	-4.6	47.0*	3.8	-1.1	76.0*	7.1	35.2	12.6
CCCCCCC(=O)N/N=C/c1c(O)n(C(C)CC)c(=S)[nH]c1=O (stereo unspecified)	-3.2	-9.2	3.9	-21.4	0.2	·	·	·	·
